The source made the active and inactive calls. The calls are words filed in the database; no cut-off is given here.

The values below come from ChEMBL document CHEMBL3994584, “Identification of novel fluorescent probes preventing PrPSc replication in prion diseases” (Eur J Med Chem, 2017).

The species entered for series [1] is Mus musculus. The series is described as follows: Binding affinity to PrPSc aggregates in mouse prion protein RML infected mouse ScN2a cells incubated for 8 mins followed by proteinase K digestion using FITC filter by fluorescence confocal microscopic method. In short, it runs like this: (§1)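 N2a or ScN2a cells were grown on coverslips for 24 h, then fixed and permeabilized (4% formaldehyde/0.1% Triton X-100, 1 h, RT) and denatured with 6 M GdnHCl for 10 min. Where PK was used: 20 µg/mL for 15 min at 37 °C, stopped with PMSF. After NGS blocking, cells were stained with compound at 0.025% in 80% EtOH for 8 min at RT. Imaging was by confocal microscopy with a FITC filter.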

Series [2] can be described thus: Cytotoxicity against mouse ScN2a cells assessed as cell viability at 0.1 uM after 5 days by MTT assay relative to control. Format: cell-based. The note with it: read-out: Activity. In short, it runs like this: (§2)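 ScN2a cells were seeded in MEM at 2.5×10^4 cells/mL and allowed to settle for 2 h. Compounds (DMSO stock, diluted in EtOH then medium) were added at 0.1, 1 and 10 μM for 5 days at 37 °C under 5% CO2. MTT (5 mg/mL) was applied for 3 h and solubilized with DMSO/2-propanol. Plates were read at 570/690 nm. Viability is given as % of untreated control, mean ± SD of three independent experiments.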
For orientation: Formazan colour is commonly taken as a measure of viable cells.

The nature of series [3]: Cytotoxicity against mouse ScN2a cells assessed as cell viability at 1 uM after 5 days by MTT assay relative to control. The note with it: read-out: Activity. It counts as cell-based. A digest of the protocol: as §2
The nature of series [4]: Cytotoxicity against mouse ScN2a cells assessed as cell viability at 10 uM after 5 days by MTT assay relative to control. It counts as cell-based. The note with it: read-out: Activity. A digest of the protocol: as §2
The species named for series [5] is Mus musculus. The series is described as follows: Antiprion activity against mouse prion protein RML infected mouse ScN2a cells assessed as proteinase K-resistant PrPSc level at 0.1 uM incubated for 5 days followed by proteinase K digestion by Western blot method relative to control. A digest of the protocol: (§3)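 RML-infected ScN2a cells were treated with 0.1, 1 and 10 μM for 5 days, with DMSO ≤0.1% final. Lysates (500 μg protein) were digested with 10 μg PK for 1 h at 37 °C, stopped with 2 mM PMSF and ultracentrifuged. Pellets were run on SDS-PAGE and immunoblotted with anti-PrP Fab W226, with ECL detection. Densitometry gave PK-resistant PrPSc over total PrP, with untreated set to 100%. Three independent experiments.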

Series [6] is filed under the species Mus musculus. Kind of series: Antiprion activity against mouse prion protein RML infected mouse ScN2a cells assessed as proteinase K-resistant PrPSc level at 1 uM incubated for 5 days followed by proteinase K digestion by Western blot method relative to control. A digest of the protocol: as §3
The species named for series [7] is Mus musculus. The series is described as follows: Antiprion activity against mouse prion protein RML infected mouse ScN2a cells assessed as proteinase K-resistant PrPSc level at 10 uM incubated for 5 days followed by proteinase K digestion by Western blot method relative to control. A digest of the protocol: as §3
(In general: A western blot detects proteins with antibodies after separation by electrophoresis.)

The nature of series [8]: Antiprion activity against mouse prion protein RML infected mouse ScGT1 cells assessed as reduction in proteinase K-resistant PrPSc level incubated for 7 days followed by proteinase K digestion by ELISA. Conditions: ScGT1, 168 h. On the technique in general: In an ELISA, binding on a coated surface is turned into a signal by an enzyme label.
The next series relates to N2a. Kind of series: Effect on cellular prion protein level in mouse N2A cells up to 10 uM incubated for 5 days by Western blot method. It counts as functional, cell-based. In short, it runs like this: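 Non-infected N2a cells were treated at 0.1, 1 and 10 μM for 5 days. Lysates (50 µg protein, no PK digestion) were immunoblotted with anti-PrP Fab W226. PrPC was normalized to actin, with untreated controls set to 100%. Done in triplicate.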

For series [9], the species on record is Mus musculus. Kind of series: Binding affinity to proteinase K sensitive cellular prion protein in mouse N2A cells incubated for 8 mins by fluorescence confocal microscopic method. Format: cell-based. In short, it runs like this: as §1

As for `Cc1ccc2c(c1)sc(-c1ccc(N(C)C)cc1)[n+]2C`, the result in the series filed under Mus musculus [1] was Active.
With `COC1=CC2=NC(N/N=C/c3ccnc4ccccc34)=C3CC=CN3C2C=C1` (stereo unspecified), the viability at 120 h, 0.1 µM in series [2] worked out at 107%. Also, the viability at 120 h, 1 µM in [3] is 96.3%. Further, the viability at 120 h, 10 µM in series [4] was 83.3%. In addition, the results for the Activity in the series listed under Mus musculus [5], in the series filed under Mus musculus [6] and in the series filed under Mus musculus [7] were 76%, 35% and 9%, respectively. The IC50 in series [8] is 1.6 µM. Moreover, the result in the series on N2a and in the series filed under Mus musculus [9] was inactive. In addition, in the series listed under Mus musculus [1], the result was Active.

By IC50 is commonly meant the concentration at which inhibition is half-maximal.
